Reference: ChEMBL document CHEMBL1240368, “Chloroquine modulates HIV-1-induced plasmacytoid dendritic cell alpha interferon: implication for T-cell activation” (Antimicrob Agents Chemother, 2010)
The source made the active and inactive calls. No cut-off for these calls is given here.

How the values were obtained:
[1] = target: T1, Toll-like receptor (TLR7/TLR9) (Homo sapiens) (UniProt Q9NR96+Q9NYK1); assay: Inhibition of TLR7/TLR9-mediated activation of aldrithiol-2-treated HIV1 Ada-stimulated human PBMC assessed as CD86 expressing cells at 100 uM after 20 hrs by flow cytometry; format: cell-based; parameters: scale not given: the % may be the effect or the level left
In short: (§1)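 PBMC preincubated 1 h ± 100 μM chloroquine, stimulated 20 h with AT-2 HIV-1 Ada or MN (500 ng/ml p24); pDC gated Lin1− CD123+ HLA-DR+; surface CD86 (% cells), CD83 (% cells), or intracellular IRAK-4, IRF-7, IDO after Cytofix/Cytoperm with rabbit antibody plus PE anti-rabbit (MFI) by flow cytometry; microvesicle controls.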

[2] = target: T1, Toll-like receptor (TLR7/TLR9) (Homo sapiens); assay: Inhibition of TLR7/TLR9-mediated maturation of aldrithiol-2-treated HIV1 Ada-stimulated human PBMC assessed as CD83 expressing cells at 100 uM after 20 hrs by flow cytometry; format: cell-based; parameters: scale not given: the % may be the effect or the level left; in short: as §1
[3] = target: T1, Toll-like receptor (TLR7/TLR9) (Homo sapiens); assay: Inhibition of TLR7/TLR9-mediated activation of aldrithiol-2-treated HIV1 MN-stimulated human PBMC assessed as CD86 expressing cells at 100 uM after 20 hrs by flow cytometry; format: cell-based; parameters: scale not given: the % may be the effect or the level left; in short: as §1
[4] = target: T1, Toll-like receptor (TLR7/TLR9) (Homo sapiens); assay: Inhibition of TLR7/TLR9-mediated maturation of aldrithiol-2-treated HIV1 MN-stimulated human PBMC assessed as CD83 expressing cells at 100 uM after 20 hrs by flow cytometry; format: cell-based; parameters: scale not given: the % may be the effect or the level left; in short: as §1
[5] = target: T2, Toll-like receptor 7 (Homo sapiens) (UniProt Q9NYK1); assay: Inhibition of TLR7-mediated upregulation of IRAK4 expression in aldrithiol-2-treated HIV1 Ada-stimulated human PBMC at 100 uM after 20 hrs by flow cytometry; in short: as §1
T2 sequence (whole entry): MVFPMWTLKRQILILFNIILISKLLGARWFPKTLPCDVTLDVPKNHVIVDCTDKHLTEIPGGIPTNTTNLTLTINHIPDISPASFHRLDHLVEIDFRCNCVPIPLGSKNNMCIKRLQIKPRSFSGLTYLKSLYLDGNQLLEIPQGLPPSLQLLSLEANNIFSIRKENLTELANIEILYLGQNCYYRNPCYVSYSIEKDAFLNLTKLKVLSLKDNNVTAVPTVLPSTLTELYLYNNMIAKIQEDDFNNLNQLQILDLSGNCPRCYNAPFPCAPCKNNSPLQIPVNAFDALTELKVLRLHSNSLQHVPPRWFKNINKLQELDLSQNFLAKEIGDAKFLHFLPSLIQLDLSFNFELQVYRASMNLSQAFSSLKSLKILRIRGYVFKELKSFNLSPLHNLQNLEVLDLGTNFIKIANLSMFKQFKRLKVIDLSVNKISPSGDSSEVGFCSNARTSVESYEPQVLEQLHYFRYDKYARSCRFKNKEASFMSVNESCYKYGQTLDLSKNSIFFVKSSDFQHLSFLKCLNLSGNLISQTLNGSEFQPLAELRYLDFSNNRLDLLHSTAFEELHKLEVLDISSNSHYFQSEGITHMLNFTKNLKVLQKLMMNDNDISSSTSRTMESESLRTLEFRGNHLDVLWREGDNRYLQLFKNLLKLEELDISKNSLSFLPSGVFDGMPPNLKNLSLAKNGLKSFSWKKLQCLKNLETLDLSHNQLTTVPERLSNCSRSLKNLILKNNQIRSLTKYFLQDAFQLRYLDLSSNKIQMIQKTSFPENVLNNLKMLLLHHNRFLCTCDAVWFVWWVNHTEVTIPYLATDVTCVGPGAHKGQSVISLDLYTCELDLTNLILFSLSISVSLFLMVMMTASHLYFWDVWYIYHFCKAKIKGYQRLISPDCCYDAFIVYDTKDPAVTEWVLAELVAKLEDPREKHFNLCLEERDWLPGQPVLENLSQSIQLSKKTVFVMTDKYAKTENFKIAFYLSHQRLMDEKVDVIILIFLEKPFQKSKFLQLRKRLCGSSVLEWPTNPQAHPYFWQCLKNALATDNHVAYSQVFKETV

[6] = target: T2, Toll-like receptor 7 (Homo sapiens); assay: Inhibition of TLR7-mediated upregulation of IRAK4 expression in aldrithiol-2-treated HIV1 MN-stimulated human PBMC at 100 uM after 20 hrs by flow cytometry; in short: as §1
[7] = target: T2, Toll-like receptor 7 (Homo sapiens); assay: Inhibition of TLR7-mediated upregulation of IRF7 expression in aldrithiol-2-treated HIV1 Ada-stimulated human PBMC at 100 uM after 20 hrs by flow cytometry; in short: as §1
[8] = target: T2, Toll-like receptor 7 (Homo sapiens); assay: Inhibition of TLR7-mediated upregulation of IRF7 expression in aldrithiol-2-treated HIV1 MN-stimulated human PBMC at 100 uM after 20 hrs by flow cytometry; in short: as §1
[9] = target: T1, Toll-like receptor (TLR7/TLR9) (Homo sapiens); assay: Inhibition of TLR7/TLR9-mediated activation of aldrithiol-2-treated HIV1 Ada-stimulated human PBMC assessed as CD38-MFI level in activated CD8-positive cells at 5 uM after 20 hrs by flow cytometry; format: cell-based
In short: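 PBMC preincubated 1 h with 5 μM chloroquine, then stimulated with AT-2 HIV-1 Ada for 20 h; CD38 surface expression on gated CD3+ CD8+ T cells by flow cytometry, expressed as CD38 MFI.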

[10] = target: T1, Toll-like receptor (TLR7/TLR9) (Homo sapiens); assay: Inhibition of TLR7/TLR9-mediated activation of exogenous rIFNalpha2A-stimulated human CD8-positive T cells assessed as […] at 5 uM after 20 hrs by flow cytometry; format: cell-based; settings: T-cell
In short: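 Bead-enriched CD8+ T cells (indirect negative isolation) preincubated 1 h with 5 μM chloroquine, then given 1,000 U/ml rIFN-α2a for 20 h; CD38 MFI on CD3+ CD8+ cells by flow cytometry; anti-IFN-αR 64G12 (10 μg/ml, 30 min pretreatment) used as comparator; n = 3 experiments.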

[11] = target: T1, Toll-like receptor (TLR7/TLR9) (Homo sapiens); assay: Inhibition of TLR7/TLR9-mediated upregulation of indoleamine 2,3-dioxygenase expression in aldrithiol-2-treated HIV1 Ada-stimulated human PBMC at 100 uM after 20 hrs by flow cytometry; in short: as §1
[12] = target: T1, Toll-like receptor (TLR7/TLR9) (Homo sapiens); assay: Inhibition of TLR7/TLR9-mediated upregulation of indoleamine 2,3-dioxygenase expression in aldrithiol-2-treated HIV1 MN-stimulated human PBMC at 100 uM after 20 hrs by flow cytometry; in short: as §1
[13] = target: T1, Toll-like receptor (TLR7/TLR9) (Homo sapiens); assay: Inhibition of TLR7/TLR9-mediated indoleamine 2,3-dioxygenase activation in aldrithiol-2-treated HIV1 Ada-stimulated human PBMC assessed as decrease in kynurenine to tryptophan level at 100 uM after 20 hrs by fluorometric assay; format: protein assay
In short: (§2)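 PBMC (1 × 10^6/well) ± 100 μM chloroquine (1 h preincubation), stimulated 20 h with AT-2 HIV-1, 3M-011 or CpG A. Kynurenine in supernatant: 30% TCA, 50°C, 30 min, then Ehrlich's reagent, absorbance 490 nm. Tryptophan: 20% TCA, then TCA/formaldehyde/FeCl3 at 90°C for 2 h, fluorescence ex 360/em 460 nm. Duplicates, standard curves; reported as kynurenine/tryptophan ratio.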

[14] = target: T1, Toll-like receptor (TLR7/TLR9) (Homo sapiens); assay: Inhibition of TLR7/TLR9-mediated indoleamine 2,3-dioxygenase activation in aldrithiol-2-treated HIV1 MN-stimulated human PBMC assessed as decrease in kynurenine to tryptophan level at 100 uM after 20 hrs by fluorometric assay; format: protein assay; in short: as §2
[15] = target: T3, TLR7 and TLR8 (Homo sapiens) (UniProt Q9NYK1+Q9NR97); assay: Inhibition of TLR7/TLR8-mediated indoleamine 2,3-dioxygenase activation in 3M-011-stimulated human PBMC assessed as decrease in kynurenine to tryptophan level at 100 uM after 20 hrs by ELISA; format: protein assay
[16] = target: T4, Toll-like receptor 9 (Homo sapiens) (UniProt Q9NR96); assay: Inhibition of TLR9-mediated indoleamine 2,3-dioxygenase activation in CpGA-stimulated human PBMC assessed as decrease in kynurenine to tryptophan level at 100 uM after 20 hrs by ELISA
T4 sequence (whole entry): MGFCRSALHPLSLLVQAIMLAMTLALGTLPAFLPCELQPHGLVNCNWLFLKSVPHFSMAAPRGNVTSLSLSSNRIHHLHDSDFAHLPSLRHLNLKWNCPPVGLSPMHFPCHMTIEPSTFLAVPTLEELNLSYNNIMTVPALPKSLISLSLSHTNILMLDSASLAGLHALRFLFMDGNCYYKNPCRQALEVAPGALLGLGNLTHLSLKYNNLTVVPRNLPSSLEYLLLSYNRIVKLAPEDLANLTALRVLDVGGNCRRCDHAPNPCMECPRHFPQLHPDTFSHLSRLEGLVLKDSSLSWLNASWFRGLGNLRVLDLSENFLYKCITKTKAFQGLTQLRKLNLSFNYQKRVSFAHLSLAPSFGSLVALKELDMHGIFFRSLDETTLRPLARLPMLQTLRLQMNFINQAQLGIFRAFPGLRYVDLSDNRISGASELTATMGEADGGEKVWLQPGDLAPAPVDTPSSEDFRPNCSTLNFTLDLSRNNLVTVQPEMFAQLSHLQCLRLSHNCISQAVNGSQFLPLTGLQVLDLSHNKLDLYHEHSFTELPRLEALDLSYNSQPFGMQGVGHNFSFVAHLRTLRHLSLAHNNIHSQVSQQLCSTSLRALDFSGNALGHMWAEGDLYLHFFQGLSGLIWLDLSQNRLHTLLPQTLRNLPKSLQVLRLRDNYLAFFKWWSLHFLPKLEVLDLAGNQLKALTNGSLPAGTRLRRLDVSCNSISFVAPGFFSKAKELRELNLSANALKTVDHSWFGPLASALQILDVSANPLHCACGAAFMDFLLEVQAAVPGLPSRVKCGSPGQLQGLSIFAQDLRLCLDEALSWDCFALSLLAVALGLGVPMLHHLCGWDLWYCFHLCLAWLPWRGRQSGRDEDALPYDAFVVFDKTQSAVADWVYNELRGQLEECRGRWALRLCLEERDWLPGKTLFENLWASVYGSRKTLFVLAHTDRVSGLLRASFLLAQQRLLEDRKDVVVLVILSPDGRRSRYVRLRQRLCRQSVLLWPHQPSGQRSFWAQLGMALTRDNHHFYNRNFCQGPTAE

[17] = target: T1, Toll-like receptor (TLR7/TLR9) (Homo sapiens); assay: Inhibition of TLR7/TLR9-mediated upregulation of PDL1 expression in aldrithiol-2-treated HIV1 Ada-stimulated human PBMC at 100 uM after 20 hrs by flow cytometry
In short: (§3)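 Human PBMC (1 × 10^6 cells/well) preincubated 1 h with 100 μM chloroquine or medium, then cultured 20 h at 37°C with AT-2 HIV-1 (500 ng/ml p24), 3M-011 (3.0 μM) or CpG A (4 μg/ml); PDL-1 on pDC read as MFI by flow cytometry.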

[18] = target: T1, Toll-like receptor (TLR7/TLR9) (Homo sapiens); assay: Inhibition of TLR7/TLR9-mediated upregulation of PDL1 expression in aldrithiol-2-treated HIV1 MN-stimulated human PBMC at 100 uM after 20 hrs by flow cytometry; in short: as §3
[19] = target: T3, TLR7 and TLR8 (Homo sapiens); assay: Inhibition of TLR7/TLR8-mediated upregulation of PDL1 expression in 3M-011-stimulated human PBMC at 100 uM after 20 hrs by flow cytometry; in short: as §3
[20] = target: T4, Toll-like receptor 9 (Homo sapiens); assay: Inhibition of TLR9-mediated upregulation of PDL1 expression in CpGA-stimulated human PBMC at 100 uM after 20 hrs by flow cytometry; in short: as §3
[21] = target: T4, Toll-like receptor 9 (Homo sapiens); assay: Inhibition of TLR9-mediated IFN-alpha production in CpGA-stimulated human PBMC at 100 uM after 20 hrs by ELISA
[22] = target: T3, TLR7 and TLR8 (Homo sapiens); assay: Inhibition of TLR7/TLR8-mediated IFN-alpha production in 3M-011-stimulated human PBMC at 100 uM after 20 hrs by ELISA
[23] = target: T2, Toll-like receptor 7 (Homo sapiens); assay: Inhibition of TLR7-mediated IFN-alpha production in aldrithiol-2-treated HIV1 MN-stimulated human PBMC after 20 hrs by ELISA
[24] = target: T2, Toll-like receptor 7 (Homo sapiens); assay: Inhibition of TLR7-mediated IFN-alpha production in aldrithiol-2-treated HIV1 Ada-stimulated human PBMC after 20 hrs by ELISA
[25] = target: T2, Toll-like receptor 7 (Homo sapiens); assay: Inhibition of TLR7-mediated IFN-alpha production in aldrithiol-2-treated HIV1 MN-stimulated human PBMC at 100 uM after 20 hrs by ELISA
[26] = target: T2, Toll-like receptor 7 (Homo sapiens); assay: Inhibition of TLR7-mediated IFN-alpha production in aldrithiol-2-treated HIV1 Ada-stimulated human PBMC at 100 uM after 20 hrs by ELISA

T3 sequence (Q9NR97 whole entry, looked up, one chain of several): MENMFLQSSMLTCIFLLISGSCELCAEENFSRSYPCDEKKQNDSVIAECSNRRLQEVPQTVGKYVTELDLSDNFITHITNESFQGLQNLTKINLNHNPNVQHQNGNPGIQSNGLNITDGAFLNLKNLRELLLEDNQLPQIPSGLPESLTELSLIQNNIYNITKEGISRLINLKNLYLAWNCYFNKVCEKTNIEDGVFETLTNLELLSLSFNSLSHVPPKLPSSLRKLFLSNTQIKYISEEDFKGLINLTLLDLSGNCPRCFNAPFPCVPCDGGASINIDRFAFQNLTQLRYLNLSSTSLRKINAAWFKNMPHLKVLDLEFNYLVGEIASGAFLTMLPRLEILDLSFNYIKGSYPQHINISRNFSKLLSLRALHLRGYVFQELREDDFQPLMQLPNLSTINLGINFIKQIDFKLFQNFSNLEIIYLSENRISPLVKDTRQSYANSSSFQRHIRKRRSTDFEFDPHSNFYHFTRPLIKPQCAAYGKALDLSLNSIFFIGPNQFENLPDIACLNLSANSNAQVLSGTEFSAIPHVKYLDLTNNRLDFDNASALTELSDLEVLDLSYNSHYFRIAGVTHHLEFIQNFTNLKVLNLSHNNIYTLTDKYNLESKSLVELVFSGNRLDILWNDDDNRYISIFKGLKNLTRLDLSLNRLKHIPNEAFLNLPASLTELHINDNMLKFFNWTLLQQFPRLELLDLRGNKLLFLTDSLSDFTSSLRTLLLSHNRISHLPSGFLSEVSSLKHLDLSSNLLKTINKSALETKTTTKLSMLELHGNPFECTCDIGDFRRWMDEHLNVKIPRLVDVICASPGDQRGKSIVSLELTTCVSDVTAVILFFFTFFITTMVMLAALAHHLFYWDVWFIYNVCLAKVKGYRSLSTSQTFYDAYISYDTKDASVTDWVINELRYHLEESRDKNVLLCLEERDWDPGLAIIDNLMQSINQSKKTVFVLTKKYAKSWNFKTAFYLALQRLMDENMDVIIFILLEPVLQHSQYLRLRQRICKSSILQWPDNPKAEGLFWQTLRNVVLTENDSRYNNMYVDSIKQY

Compound: CCN(CC)CCCC(C)Nc1ccnc2cc(Cl)ccc12 (stereo unspecified)
- Activity [1]: 11.1%
- Activity [2]: 12.6%
- Activity [3]: 8.2%
- Activity [4]: 14.3%
- inhibition [5]: Active
- inhibition [6]: Active
- inhibition [7]: Active
- inhibition [8]: Active
- inhibition [9]: 23.4%
- inhibition [10]: inactive
- inhibition [11]: Active
- inhibition [12]: Active
- inhibition [13]: Active
- inhibition [14]: Active
- inhibition [15]: Active
- inhibition [16]: Active
- inhibition [17]: Active
- inhibition [18]: Active
- inhibition [19]: Active
- inhibition [20]: Active
- inhibition [21]: Active
- inhibition [22]: Active
- inhibition [23]: Dose-dependent effect
- inhibition [24]: Dose-dependent effect
- inhibition [25]: Active
- inhibition [26]: Active
